In brackets after ≈: the same amount, converted by molar mass. Activity calls are given as the source filed them. No cut-off for these calls is given here.
How the values were obtained:
[1] = tested on: Rattus norvegicus; experiment: Induction of sustained release of dopamine levels in Wistar rat striatum at 184.79 mg/kg, po after 12 hrs; assay type: functional
Outline: (§1)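 Oral dosing to rats at doses equimolar to L-dopa. Striatal L-dopa and dopamine measured over time by HPLC with electrochemical detection. Mean ± SE; each experiment in triplicate.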

[2] = tested on: Rattus norvegicus; experiment: Prolongation of plasma […] levels in Wistar rat at 184.79 mg/kg, po after 2 hrs; assay type: functional
Outline: (§2)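 Plasma L-dopa concentration–time profile in rats after oral administration, with sampling up to 8 h. Mean ± SE; each experiment in triplicate.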

[3] = tested on: Rattus norvegicus; experiment: Antioxidant activity assessed as decrease in SOD activity in Wistar rat plasma at 184.79 mg/kg, po after 1.5 hrs; assay type: functional
Outline: (§3)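 Rats dosed by oral gavage; plasma SOD and GPx activities measured 1.5 h after administration, expressed as units/(g Hb). Mean ± SE of five experiments; P < 0.05 vs L-dopa-treated group.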

[4] = tested on: Rattus norvegicus; experiment: Antioxidant activity assessed as increase in glutathione peroxidase activity in Wistar rat plasma at 184.79 mg/kg, po after 1.5 hrs; assay type: functional; outline: as §3
[5] = tested on: Rattus norvegicus; experiment: Induction of sustained release of […] levels in Wistar rat striatum at 184.79 mg/kg, po after 12 hrs; assay type: functional; outline: as §1
[6] = Solubility in 0.02 M hydrochloric acid buffer at pH 1.3; assay type: physicochemical
Outline: (§4)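 Solubility in water and in buffers at pH 1.3, 5.0 and 7.4, determined by HPLC-UV peak areas correlated with known concentrations. Means of three experiments ± SD.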

[7] = Chemical stability assessed as half life of hydrolysis in 0.02 M sodium acetate buffer at pH 5.0; assay type: physicochemical
Outline: (§5)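 Chemical hydrolysis at 37 °C at pH 1.3, 5.0 and 7.4. Codrug concentration followed over time; Kobs and t1/2 taken by regression from slopes of semilogarithmic concentration–time plots. Means of three experiments ± SD.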

[8] = Chemical stability assessed as half life of hydrolysis in 0.02 M hydrochloric acid buffer at pH 1.3; assay type: physicochemical; outline: as §5
[9] = Solubility in water; assay type: physicochemical; outline: as §4
[10] = Solubility in 0.02 M sodium acetate buffer at pH 5.0; assay type: physicochemical; outline: as §4
[11] = Solubility in 0.02 M phosphate buffer at pH 7.4; assay type: physicochemical; outline: as §4
[12] = Partition coefficient, log P at pH 7.4 by saturation shake flask method; assay type: physicochemical; conditions: octanol/water
Outline: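 log P measured by saturation shake-flask in n-octanol/phosphate buffer, pH 7.4. Concentrations in each layer quantified by C18 reverse-phase HPLC-UV against known standards. Means of three experiments ± SD.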

[13] = species: Homo sapiens; experiment: Stability in human plasma assessed as half life of hydrolysis
[14] = Chemical stability assessed as half life of hydrolysis in 0.02 M phosphate buffer at pH 7.4; assay type: physicochemical; outline: as §5
[15] = Pro-oxidant effect on Fe(2+)/H2O2-induced deoxyribose degradation relative to control; assay type: functional
Outline: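 Deoxyribose degradation induced by Fe(II)/H2O2 in a medium of deoxyribose, phosphate buffer, EDTA and H2O2 with no enzymatic activity. Compounds tested from 1 to 50 µM.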

[16] = Stability in rat plasma assessed as half life of hydrolysis; assay type: ADME, cell-free
Outline: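 Enzymatic hydrolysis at 37 °C in 80% human or rat plasma containing 20% 0.02 M phosphate buffer, pH 7.4, monitoring release of L-dopa. Fitted to first-order kinetics to give Kobs and t1/2. Means of three experiments ± SD.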

[17] = tested on: Rattus norvegicus; experiment: Anxiolytic effect in Wistar rat assessed as […] in entries and time spent in open field center at 184.79 mg/kg, po after 1.5 hrs; assay type: functional, organism-based; set-up: dose 184.79 mg/kg
[18] = Plasma concentration in Wistar rat at 65.46 mg/kg, po after 2 hrs; assay type: ADME, organism-based; set-up: dose 65.46 mg/kg, route oral; outline: as §2

SMILES	solubility [6]	half-life [7]	half-life [8]	solubility [9]	solubility [10]	solubility [11]	logD [12]	half-life [13]	half-life [14]	half-life [16]	concentration at 2 h [18]	Activity [1]	Activity [2]	Activity [3]	Activity [4]	Activity [5]	Activity [15]	Activity [17]
COC(=O)[C@H](CCC(=O)N[C@@H](CS)C(=O)NCC(=O)N[C@@H](Cc1ccc(O)c(O)c1)C(=O)OC)NC(C)=O [listing 1 of 2 here]												40 pmol/kg	105 µg/mL	174.86 U/g.Hb	847.78 U/g.Hb	40 pmol/mg		
N[C@@H](CCC(=O)N[C@@H](CS)C(=O)NCC(=O)N[C@H](Cc1ccc(O)c(O)c1)C(=O)O)C(=O)O																	inactive	
COC(=O)[C@H](CCC(=O)N[C@@H](CS)C(=O)NCC(=O)N[C@H](Cc1ccc(O)c(O)c1)C(=O)OC)NC(C)=O																		Active
COC(=O)CNC(=O)[C@H](CS)NC(=O)CC[C@H](NC(=O)[C@@H](Cc1ccc(O)c(O)c1)NC(C)=O)C(=O)OC	2740 µg/mL (≈ 4.92 mM)	69.3 h	31 h	7890 µg/mL (≈ 14.2 mM)	3840 µg/mL (≈ 6.9 mM)	3990 µg/mL (≈ 7.17 mM)	0.94	0.0783 h	15.1 h	1.9 min		40 pmol/kg	85 µg/mL	200.59 U/g	821 U/g.Hb	40 pmol/mg		Active
N[C@@H](Cc1ccc(O)c(O)c1)C(=O)O [LEVODOPA]											83 µg/mL			203.4 U/g.Hb	795.6 U/g		Dose-dependent effect	

Second part, led by results:

solubility [6]	half-life [7]	half-life [8]	solubility [9]	solubility [10]	solubility [11]	logD [12]	half-life [13]	half-life [14]	half-life [16]	concentration at 2 h [18]	SMILES	Activity [1]	Activity [2]	Activity [3]	Activity [4]	Activity [5]	Activity [15]	Activity [17]
35100 µg/mL (≈ 63.1 mM)	40.8 h	20.1 h	27000 µg/mL (≈ 48.6 mM)	25500 µg/mL (≈ 45.8 mM)	25600 µg/mL (≈ 46.1 mM)	0.89	0.0533 h	7.22 h			COC(=O)[C@H](CCC(=O)N[C@@H](CS)C(=O)NCC(=O)N[C@@H](Cc1ccc(O)c(O)c1)C(=O)OC)NC(C)=O [listing 2 of 2 here]							
550 µg/mL (≈ 1.13 mM)	80.1 h	40.4 h	320 µg/mL (≈ 0.658 mM)	690 µg/mL (≈ 1.42 mM)	460 µg/mL (≈ 0.946 mM)	0.8	0.222 h	23.2 h	4.1 min		N[C@H](Cc1ccc(O)c(O)c1)C(=O)N[C@@H](CCC(=O)N[C@@H](CS)C(=O)NCC(=O)O)C(=O)O							
2150 µg/mL (≈ 4.42 mM)	57.3 h	28.1 h	1800 µg/mL (≈ 3.7 mM)	1670 µg/mL (≈ 3.43 mM)	1930 µg/mL (≈ 3.97 mM)	0.75	0.252 h	12.2 h	2.7 min		N[C@@H](CCC(=O)N[C@@H](CS)C(=O)NCC(=O)N[C@@H](Cc1ccc(O)c(O)c1)C(=O)O)C(=O)O							

— ChEMBL document CHEMBL1139876, “Synthesis and study of L-dopa-glutathione codrugs as new anti-Parkinson agents with free radical scavenging properties” (J Med Chem, 2007)
